Among the data in PubChem BioAssay AID540312 (Sanford-Burnham Center for Chemical Genomics, 2011) are EC50 values, retold here.

Molecules are shown by their SMILES. Active and inactive are the calls of the source.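 Rule for the calls: active = mean EC50 of 20 µM or lower; inactive = the rest.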 Where only a bound is given, the exact number is not on record here.

The assay deals with CHO-CHOP luciferase reporter, UPR activation, luminescence. Briefly: CHOP luciferase reporter activation – CHO-CHOP cells, luminescence, SAR follow-up (AID 540312). In outline:
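Assay system – CHO-CHOP luciferase reporter cell line · Dosing – compound dose-response series, final DMSO at most 1% · Buffer or medium – F12 medium, 10% FBS · Detection – Steady-Glo luminescence · Schedule – 16–18 h cell rest, then 6 h compound treatment, 37 °C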

`CC1CN(S(=O)(=O)c2ccc(NC(=O)c3ccco3)cc2)CC(C)O1` (stereo unspecified): the EC50 is > 80 µM (inactive).

Consider `O=C(Nc1ccc(S(=O)(=O)N2CCOCC2)cc1)c1ccc([N+](=O)[O-])cc1`, for which the EC50 was > 80 µM (inactive).

With `O=C(Nc1nc2c(F)cc(F)cc2s1)c1cccnc1`, the EC50 was > 80 µM (inactive).

On to `O=C(Nc1nc2ccccc2s1)c1ccccn1`, for which the EC50 is > 80 µM (inactive).

Regarding `Fc1cc(F)c2nc(NCc3ccccn3)sc2c1`, the EC50 was > 80 µM (inactive).

On to `O=C(Nc1nc2ccc(F)cc2s1)c1ccccn1`, for which the EC50 is 12.6 µM.

In the case of `O=C(Nc1ccc(S(=O)(=O)N2CCOCC2)cc1)c1ccc(Br)o1`, the EC50 is > 80 µM (inactive).

Take `CC1(C)CCN(S(=O)(=O)c2ccc(NC(=O)c3ccc([N+](=O)[O-])o3)cc2)CC1`: the EC50 was 0.494 µM.

Turning to `CC1CCN(S(=O)(=O)c2ccc(NC(=O)c3ccc([N+](=O)[O-])o3)cc2)CC1`, the EC50 is 0.541 µM.

As to `Cc1ccc(C(=O)Nc2ccc(S(=O)(=O)N3CCOCC3)cc2)o1`, the EC50 was > 80 µM (inactive).

Take `O=C(Nc1ccc(S(=O)(=O)C2CCCCC2)cc1)c1ccc([N+](=O)[O-])o1`: the EC50 was 0.676 µM.

Regarding `Cc1cc(C)c2nc(NC(=O)c3ccccn3)sc2c1`, the EC50 was 7.56 µM.

Turning to `O=C(Nc1ccc(S(=O)(=O)N2CCNCC2)cc1)c1ccc([N+](=O)[O-])o1`, the EC50 result was “inactive”.

Turning to `O=C(Nc1ccc(S(=O)(=O)N2CCC(O)CC2)cc1)c1ccc([N+](=O)[O-])o1`, the EC50 was 2.02 µM.

On to `O=C(Nc1ccc(S(=O)(=O)N2CCOCC2)cc1)c1ccccc1`, for which the EC50 is > 80 µM (inactive).

With `O=C(Nc1nc2c(F)cc(F)cc2s1)c1ccncc1`, the EC50 is > 80 µM (inactive).

For `O=C(Nc1ccc(S(=O)(=O)N2CCOCC2)cc1)c1ccc([N+](=O)[O-])o1`, the concentration for a half-maximal effect (EC50) is 2.28 µM.

As to `O=C(Nc1ccc(S(=O)(=O)c2ccccc2)cc1)c1ccc([N+](=O)[O-])o1`, the EC50 was 1.09 µM.

Regarding `O=C(Nc1nc2ccccc2s1)c1cccnc1`, the EC50 was > 80 µM (inactive).

In the case of `O=C(Nc1ccc(S(=O)(=O)N2CCCC2)cc1)c1ccc([N+](=O)[O-])o1`, the EC50 is 0.742 µM.

As to `O=C(Nc1ccc(S(=O)(=O)N2CCOCC2)cc1)c1ccco1`, the EC50 was > 80 µM (inactive).

As for `O=C(Nc1ccc(S(=O)(=O)N2CCOCC2)cc1)c1ccc([N+](=O)[O-])s1`, the EC50 was 13.5 µM.

Take `O=C(Nc1cccc(S(=O)(=O)N2CCOCC2)c1)c1ccco1`: the EC50 is > 80 µM (inactive).

As for `O=C(Nc1nc2ccccc2s1)c1ccncc1`, the EC50 was > 80 µM (inactive).

Take `O=C(Nc1nc2c(F)cccc2s1)c1ccccn1`: the EC50 is 5.83 µM.

Consider `O=C(Nc1ccc(S(=O)(=O)N2CCCCC2)cc1)c1ccc([N+](=O)[O-])o1`, for which the EC50 was 1.75 µM.

For the molecule `O=C(Nc1ccc(C(=O)N2CCOCC2)cc1)c1ccco1`, the EC50 was > 80 µM (inactive).

With `O=C(Nc1nc2c(F)cc(F)cc2s1)c1ccccn1`, the EC50 is 7.22 µM.

On to `O=C(Nc1ccc(S(=O)(=O)N2CCOCC2)cc1)c1cccs1`, for which the EC50 is > 80 µM (inactive).

In the case of `O=C(Nc1nc2c(Cl)cc(Cl)cc2s1)c1ccccn1`, the EC50 is 10.6 µM.

`O=C(Nc1nc2c(F)cc(F)cc2s1)c1ccccc1`: the EC50 is > 80 µM (inactive).
